Molecular target: Nucleic Acid
Assay: In vitro inhibition of decoding site of bacterial rRNA (within the 30S ribosomal subunit) encoding luciferase reporter in transcription-translation assay
Assay type: functional, Bacteria
Method in brief: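 Coupled transcription–translation in bacterial S30 extract. Compounds were preincubated with the extract, then NTPs, amino acids and a plasmid encoding firefly luciferase were added, and plates were incubated 20 min at 25 °C. After chilling on ice, luciferin substrate was added for 15 min at room temperature and luminescence was read. Doses spanned 1 mM to 100 nM with six replicates per concentration. IC50 came from a variable-slope fit of light units vs log(c).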

Row | Compound | IC50 [µM]
1 | NC1CC(N)C(C(=O)N2CCC3(CC2)OCCO3)CC1O (configuration not stated) | > 1000
2 | NC(=O)[C@H]1CCCN1C(=O)C1CC(O)C(N)CC1N (some centres not stated) | > 1000
3 | NC1CC(N)C(C(=O)Nc2ccc(-c3cnco3)cc2)CC1O (configuration not stated) | 59
4 | NC1CC(N)C(C(=O)NCCN2CCOCC2)CC1O (configuration not stated) | > 1000
5 | NC1CC(N)C(C(=O)N2CCN(C3=NCCCN3)CC2)CC1O (configuration not stated) | > 1000
6 | NC1CC(N)C(C(=O)Nc2ccc(-n3ccnc3)cc2)CC1O (configuration not stated) | 290
7 | N#Cc1cccc(NC(=O)C2CC(O)C(N)CC2N)c1 (configuration not stated) | 450
8 | NC1CC(N)C(C(=O)NCCCN2CCCC2=O)CC1O (configuration not stated) | > 1000
9 | NC1CC(N)C(C(=O)N2CCNCC2)CC1O (configuration not stated) | > 1000
10 | NC1CC(N)C(OC2OC(CO)C(O)C(O)C2N)C(O)C1O (configuration not stated) | 3.9
11 | N[C@@H]1C[C@H](N)[C@@H](O)[C@H](O)[C@H]1O | > 1000
12 | NC(=O)C1CC(O)C(N)CC1N (configuration not stated) | > 1000

From ChEMBL document CHEMBL1134978, “Novel 2,5-dideoxystreptamine derivatives targeting the ribosomal decoding site RNA” (Bioorg Med Chem Lett, 2002)
